# Active and inactive are the calls of the source. No cut-off for these calls is given here.
# Columns and labels:
# 3T3-L1 [1] = experiment: Adipogenic activity in mouse 3T3L1 cells assessed as increase in triglyceride level after 8 days relative to control; assay type: functional, cell-based
# Procedure, shortened: (§1)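 3T3L1 fibroblasts grown in DMEM/10% newborn calf serum, 37 °C, 5% CO2. Two days post-confluence, differentiation induced with 2 μg/mL insulin, 1 μM dexamethasone, 125 μM IBMX in DMEM/10% FBS. Medium was then changed every two days to 10% FBS/DMEM plus 2 μg/mL insulin. Compounds added at induction and kept 8 days. Cells lysed by three freeze/thaw cycles; triglyceride measured by enzymatic kit.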
# 3T3-L1 [2] = experiment: Adipogenic activity in mouse 3T3L1 cells assessed as increase in triglyceride level at 1 uM after 8 days relative to control; assay type: functional; procedure, shortened: as §1
# 3T3-L1 [3] = experiment: Adipogenic activity in mouse 3T3L1 cells assessed as increase in triglyceride level at 3 uM after 8 days relative to control; assay type: functional; procedure, shortened: as §1
# 3T3-L1 [4] = experiment: Adipogenic activity in mouse 3T3L1 cells assessed as upregulation of ap2 gene expression at 3 to 30 uM by RT-PCR analysis; assay type: functional, cell-based
# Procedure, shortened: (§2)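 In differentiating 3T3L1 cells (insulin/dexamethasone/IBMX induction, compounds added at induction), total RNA extracted with TRIzol, reverse-transcribed, then quantitative PCR run with mouse primers for GLUT4 or aP2, with β-actin as reference gene.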
# 3T3-L1 [5] = experiment: Adipogenic activity in mouse 3T3L1 cells assessed as increase in triglyceride level at 30 uM after 8 days relative to control; assay type: functional; procedure, shortened: as §1
# 3T3-L1 [6] = experiment: Adipogenic activity in mouse 3T3L1 cells assessed as increase in triglyceride level at 10 uM after 8 days relative to control; assay type: functional; procedure, shortened: as §1
# 3T3-L1 [7] = experiment: Adipogenic activity in mouse 3T3L1 cells assessed as intracellular lipid droplet accumulation at 10 to 30 uM after 8 days by oil red O staining; assay type: functional, cell-based
# Procedure, shortened: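 3T3L1 fibroblasts, differentiation induced 2 days post-confluence with insulin (2 μg/mL), dexamethasone (1 μM), IBMX (125 μM) in 10% FBS/DMEM, then insulin-supplemented 10% FBS/DMEM changed every 2 days. Compounds present from induction. After 8 days of differentiation, cells stained with Oil Red O and photographed.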
# 3T3-L1 [8] = experiment: Adipogenic activity in mouse 3T3L1 cells assessed as upregulation of GLUT4 gene expression at 3 to 30 uM by RT-PCR analysis; assay type: functional, cell-based; procedure, shortened: as §2
# 3T3-L1 [9] = experiment: Adipogenic activity in mouse 3T3L1 cells assessed as upregulation of GLUT4 protein expression at 3 to 30 uM by […] analysis; assay type: functional, cell-based
# Procedure, shortened: (§3)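 Differentiating 3T3L1 cells (insulin/dexamethasone/IBMX induction, compounds added at induction) harvested in RIPA buffer with protease inhibitors. Proteins resolved by SDS-PAGE and blotted onto PVDF. Blots probed with primary antibodies to GLUT4 or aP2 and β-actin, then HRP-conjugated secondary antibodies.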
# 3T3-L1 [10] = experiment: Adipogenic activity in mouse 3T3L1 cells assessed as upregulation of ap2 protein expression at 3 to 30 uM by […] analysis; assay type: functional, cell-based
# 3T3-L1 [11] = experiment: Adipogenic activity in mouse 3T3L1 cells assessed as upregulation of GLUT4 protein expression at 3 to 10 uM by […] analysis; assay type: functional, cell-based; procedure, shortened: as §3
# 3T3-L1 [12] = experiment: Adipogenic activity in mouse 3T3L1 cells assessed as upregulation of ap2 protein expression at 3 to 10 uM by […] analysis; assay type: functional, cell-based; procedure, shortened: as §3
structure (smiles),measurement,setting,value
COc1c(O)cc2oc(-c3ccc(O)cc3)c(OC)c(=O)c2c1O,Activity,3T3-L1 [1],inactive
CN(CCOc1ccc(CC2SC(=O)NC2=O)cc1)c1ccccn1 (stereo not drawn) [ROSIGLITAZONE],Activity,3T3-L1 [2],335.6%
COc1cc(O)c2c(c1)O[C@H](c1cc(O)cc(O)c1)CC2=O [BLUMEATIN],Activity,3T3-L1 [3],121.2%
same,Activity,3T3-L1 [4],Active
same,Activity,3T3-L1 [5],219.2%
same,Activity,3T3-L1 [6],161.3%
same,Activity,3T3-L1 [7],Active
same,Activity,3T3-L1 [8],Active
same,Activity,3T3-L1 [9],Active
same,Activity,3T3-L1 [10],Active
COc1c(O)cc2oc(-c3cc(CC=C(C)C)c(O)c(C/C=C(\C)CO)c3)c(OC)c(=O)c2c1O [DODOVISCIN G],Activity,3T3-L1 [3],355.7%
COc1c(-c2ccc(O)cc2)oc2cc(O)cc(O)c2c1=O,Activity,3T3-L1 [1],inactive
C=C(C)C(O)Cc1cc(-c2oc3cc(O)c(OC)c(O)c3c(=O)c2OC)cc(CC=C(C)C)c1O (stereo not drawn) [DODOVISCIN B],Activity,3T3-L1 [3],328.1%
COc1c(O)cc2oc(-c3cc(CC=C(C)C)c(O)c(C[C@H](O)C(C)(C)O)c3)c(OC)c(=O)c2c1O [DODOVISCIN D],Activity,3T3-L1 [3],103.2%
same,Activity,3T3-L1 [5],198.2%
same,Activity,3T3-L1 [6],117.8%
COc1c(O)cc2oc(-c3cc(CC=C(C)C)c(O)c(CC=C(C)C)c3)c(OC)c(=O)c2c1O,Activity,3T3-L1 [3],256.2%
COc1c(-c2ccc(O)c(CCC(C)CO)c2)oc2cc(O)cc(O)c2c1=O (stereo not drawn) [DODOVISCIN I],Activity,3T3-L1 [3],189.6%
COc1c(-c2cc(CC=C(C)C)c(O)c(C/C=C(\C)CO)c2)oc2cc(O)cc(O)c2c1=O [DODOVISCIN E],Activity,3T3-L1 [3],280.2%
COc1cc(O)c2c(c1)O[C@H](c1ccc(O)cc1)CC2=O [SAKURANETIN],Activity,3T3-L1 [3],278.8%
same,Activity,3T3-L1 [5],459.4%
same,Activity,3T3-L1 [6],419.9%
C=C(C)C(O)Cc1cc(-c2oc3cc(O)c(OC)c(O)c3c(=O)c2OC)cc(CCC(C)CO)c1O (stereo not drawn) [DODOVISCIN A],Activity,3T3-L1 [3],138.5%
same,Activity,3T3-L1 [4],Active
same,Activity,3T3-L1 [11],Active
same,Activity,3T3-L1 [6],248.3%
same,Activity,3T3-L1 [12],Active
same,Activity,3T3-L1 [7],Active
same,Activity,3T3-L1 [8],Active
COc1c(O)cc2oc(-c3cc(CC=C(C)C)c(O)c(CCC(C)CO)c3)c(OC)c(=O)c2c1O (stereo not drawn),Activity,3T3-L1 [3],233%
same,Activity,3T3-L1 [4],Active
same,Activity,3T3-L1 [11],Active
same,Activity,3T3-L1 [6],289.8%
same,Activity,3T3-L1 [12],Active
same,Activity,3T3-L1 [7],Active
same,Activity,3T3-L1 [8],Active
COc1c(-c2cc(CC=C(C)C)c(O)c(CC=C(C)C)c2)oc2cc(O)cc(O)c2c1=O,Activity,3T3-L1 [3],169.9%
COc1c(-c2cc(CC=C(C)C)c(O)c(CCC(C)CO)c2)oc2cc(O)cc(O)c2c1=O (stereo not drawn) [DODOVISCIN H],Activity,3T3-L1 [3],263.1%
